According to ChEMBL document CHEMBL1139220, “Structure-activity relationship study of prion inhibition by 2-aminopyridine-3,5-dicarbonitrile-based compounds: parallel synthesis, bioactivity, and in vitro pharmacokinetics” (J Med Chem, 2007):
≈ marks a conversion by molar mass, not a printed value. Calls of active or inactive are those of the source. No cut-off for these calls is given here.

Columns and labels:
ScN2a [1] = assay: Cytotoxicity against ScN2a cells; format: functional; settings: Mus musculus, read-out: LD50 (the source's name)
Outline: (§1)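 Scrapie-infected mouse neuroblastoma ScN2a cells, seeded at about 40 000 cells/well, were exposed to compound for 5 days at 37 °C; concentrations up to 25 µM, final DMSO ≤0.25%. Viability was read first with calcein-AM (ex/em 492/525 nm). The same wells were then lysed, Benzonase-treated, digested with proteinase K (1 h, 37 °C), PTA-precipitated and assayed for PrP 27-30 by direct ELISA (D18 antibody, AP/pNPP). Triplicate, three independent experiments.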

ScN2a [2] = assay: Reduction of PrPSC accumulation in ScN2a cells upto 25 uM; format: functional, cell-based; settings: Mus musculus; outline: as §1
ScN2a [3] = assay: Reduction of PrPSC accumulation in ScN2a cells; format: functional, cell-based; settings: Mus musculus; outline: as §1
[4] = Solubility in phosphate buffer at pH 6.5 at 500 uM; format: physicochemical
[5] = target: T1, Adenosine receptor A1 (Homo sapiens) (UniProt P30542); assay: Inhibition of human adenosine A1 receptor at 5 uM relative to DPCPX
T1 sequence (whole entry): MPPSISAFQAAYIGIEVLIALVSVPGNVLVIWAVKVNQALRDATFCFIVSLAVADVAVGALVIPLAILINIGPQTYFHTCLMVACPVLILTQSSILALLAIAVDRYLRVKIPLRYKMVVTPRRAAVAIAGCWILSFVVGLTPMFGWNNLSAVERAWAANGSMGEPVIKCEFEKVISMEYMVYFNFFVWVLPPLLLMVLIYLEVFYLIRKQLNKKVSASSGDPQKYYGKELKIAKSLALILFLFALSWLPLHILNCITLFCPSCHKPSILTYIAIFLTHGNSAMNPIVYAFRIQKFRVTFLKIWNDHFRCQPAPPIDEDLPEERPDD
Outline: (§2)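 Human adenosine receptor subtypes hA1, hA2a and hA3 were tested with compound at 5 µM. Inhibition is expressed relative to a selective reference also used at 5 µM, taken as 100%: DPCPX for hA1, NECA for hA2a, IB-MECA for hA3.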

[6] = target: T2, Adenosine receptor A3 (Homo sapiens) (UniProt P0DMS8); assay: Inhibition of human adenosine A3 receptor ar 5 uM realtive to IB-MECA; outline: as §2
T2 sequence (whole entry): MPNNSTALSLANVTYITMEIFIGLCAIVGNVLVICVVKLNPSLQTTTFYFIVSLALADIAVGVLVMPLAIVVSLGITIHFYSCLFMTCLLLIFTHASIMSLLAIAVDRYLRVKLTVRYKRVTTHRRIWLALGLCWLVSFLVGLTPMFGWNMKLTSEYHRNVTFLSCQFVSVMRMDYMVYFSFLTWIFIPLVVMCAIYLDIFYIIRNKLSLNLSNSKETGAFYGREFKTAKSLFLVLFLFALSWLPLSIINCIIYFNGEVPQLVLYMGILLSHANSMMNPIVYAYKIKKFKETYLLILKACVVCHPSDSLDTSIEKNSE

[7] = target: Adenosine receptor A2a (Homo sapiens) (UniProt P29274); assay: Inhibition of human adenosine A2a receptor at 5 uM relative to NECA; outline: as §2
Adenosine receptor A2a (Homo sapiens), sequence (P29274 whole entry): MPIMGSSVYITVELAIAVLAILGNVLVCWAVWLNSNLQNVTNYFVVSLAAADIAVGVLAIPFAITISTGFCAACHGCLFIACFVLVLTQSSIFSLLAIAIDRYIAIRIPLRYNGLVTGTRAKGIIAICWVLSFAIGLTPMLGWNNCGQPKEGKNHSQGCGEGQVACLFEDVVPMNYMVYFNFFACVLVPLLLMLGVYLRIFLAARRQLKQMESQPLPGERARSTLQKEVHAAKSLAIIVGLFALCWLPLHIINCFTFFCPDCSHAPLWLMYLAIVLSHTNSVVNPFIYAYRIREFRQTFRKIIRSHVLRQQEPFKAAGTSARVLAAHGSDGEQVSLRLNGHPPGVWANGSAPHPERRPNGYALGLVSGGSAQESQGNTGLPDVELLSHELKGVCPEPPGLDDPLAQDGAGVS

Adenosine receptor A1 = target: T3, Adenosine receptor A1 (Homo sapiens, UniProt P30542); assay: Inhibitory constant aganist human adenosine A1 receptor
T3 sequence (P30542 whole entry): T1 sequence (whole entry)

| SMILES | CC50 (ScN2a [1]) [µM] | EC50 (ScN2a [3]) [µM] | solubility at 500 µM [4] [µM] | further results |
| --- | --- | --- | --- | --- |
| CN(CCSc1nc(N)c(C#N)c(-c2ccco2)c1C#N)Cc1ccccc1 | > 25 | – | – | Activity (ScN2a [2]): inactive |
| CCN(CC)CCSc1nc(N)c(C#N)c(-c2ccc(Cl)c(Cl)c2)c1C#N | > 25 | 7.2 | 200 (≈ 84.1 µg/mL) | – |
| N#Cc1c(N)nc(SCCN2CCOCC2)c(C#N)c1-c1ccco1 | > 25 | – | – | Activity (ScN2a [2]): inactive |
| CCN(CC)CCSc1nc(N)c(C#N)c(-c2ccccc2Cl)c1C#N | > 25 | 5.5 | > 400 | inhibition [5]: 95%; inhibition [6]: 77%; inhibition [7]: 62%; Ki (Adenosine receptor A1): 0.59 µM |
| N#Cc1c(N)nc(SCCN2CCCC2)c(C#N)c1-c1ccco1 | > 25 | 10.6 | 200 (≈ 67.9 µg/mL) | – |
| CCN(CC)CCCC(C)Nc1c2ccc(Cl)cc2nc2ccc(OC)cc12 (stereo not drawn) [QUINACRINE] | 7.8 | 0.8 | – | – |
| CCN(CC)CCSc1nc(N)c(C#N)c(-c2ccc(Br)cc2)c1C#N | > 25 | 6.1 | 200 (≈ 86.1 µg/mL) | – |
| CCN(CC)CCSc1nc(N)c(C#N)c(-c2cccc(Br)c2)c1C#N | > 25 | 4.3 | – | – |
| CNC(=O)[C@H]1O[C@@H](n2cnc3c(NCc4cccc(I)c4)ncnc32)[C@H](O)[C@@H]1O [IB-MECA] | – | > 25 | – | – |
| CN(C)CCCN1c2ccccc2Sc2ccc(Cl)cc21 [CHLORPROMAZINE] | – | – | > 400 | – |
| CCCCN(CCCC)CCSc1nc(N)c(C#N)c(-c2ccco2)c1C#N | > 25 | – | – | Activity (ScN2a [2]): inactive |
| CCN(CC)CCSc1nc(N)c(C#N)c(-c2cc(Cl)cc(Cl)c2)c1C#N | > 25 | 2.2 | – | – |
| N#Cc1c(N)nc(SCCN2CCCCC2)c(C#N)c1-c1ccco1 | > 25 | 8.1 | > 400 | – |
| CCN(CC)CCSc1nc(N)c(C#N)c(-c2cccc(Cl)c2)c1C#N | > 25 | 5.3 | – | – |
| N#Cc1c(N)nc(SCc2ccccc2)c(C#N)c1-c1cccs1 | > 25 | – | – | Activity (ScN2a [2]): inactive |
| CN(C)CCCSc1nc(N)c(C#N)c(-c2ccco2)c1C#N | > 25 | 10.2 | > 400 | – |
| CCN(CC)CCSc1nc(N)c(C#N)c(-c2cccc(Cl)c2Cl)c1C#N | > 25 | 4.5 | 200 (≈ 84.1 µg/mL) | – |
| N#Cc1c(N)nc(SCc2ncc[nH]2)c(C#N)c1-c1ccccc1 | – | > 25 | – | – |
| CN(C)CCSc1nc(N)c(C#N)c(-c2ccco2)c1C#N | > 25 | 13.9 | – | – |
| CN(Cc1cnc2nc(N)nc(N)c2n1)c1ccc(C(=O)N[C@@H](CCC(=O)O)C(=O)O)cc1 [METHOTREXATE] | – | – | > 400 | – |
| N#Cc1c(N)nc(SCCCN)c(C#N)c1-c1ccco1 | > 25 | – | – | Activity (ScN2a [2]): inactive |
| N#Cc1c(N)nc2sc(C(=O)c3ccccc3[N+](=O)[O-])c(N)c2c1-c1ccco1 | > 25 | 10.9 | – | – |
| N#Cc1c(N)nc(SCC(N)=O)c(C#N)c1-c1ccco1 | > 25 | – | – | Activity (ScN2a [2]): inactive |
| N#Cc1c(N)nc(Sc2ccccc2N)c(C#N)c1-c1ccco1 | > 80 | 80 | – | – |
| COc1ccc(-c2c(C#N)c(N)nc(SCc3ncc[nH]3)c2C#N)cc1 | – | > 25 | – | – |
| CCN(CC)CCSc1nc(N)c(C#N)c(-c2ccco2)c1C#N | > 25 | 8.8 | > 400 | – |
| N#Cc1c(N)nc(SCCCN2CCCCC2)c(C#N)c1-c1ccco1 | > 25 | 6 | > 400 | – |
| CCCn1c(=O)c2[nH]c(C3CCCC3)nc2n(CCC)c1=O [1,3-DIPROPYL-8-CYCLOPENTYLXANTHINE [DPCPX]] | – | > 25 | – | – |
| CCN(CC)CCSc1nc(N)c(C#N)c(-c2ccc(Cl)cc2)c1C#N | > 25 | 7.5 | 200 (≈ 77.2 µg/mL) | – |
| CC(C)N(CCSc1nc(N)c(C#N)c(-c2ccco2)c1C#N)C(C)C | > 25 | 13.4 | – | – |
